ChEMBL document CHEMBL3600351, “Exploiting translational stalling peptides in an effort to extend azithromycin interaction within the prokaryotic ribosome nascent peptide exit tunnel” (Bioorg Med Chem, 2015)
In brackets after ≈: the same amount, converted by molar mass. Activity calls are given as the source filed them. No cut-off for these calls is given here.

What was measured:
Staphylococcus aureus [1] = test: Antibacterial activity against Staphylococcus aureus ATCC 29213 assessed as inhibition of bacterial growth after 18 hrs in presence of 50% bovine serum by liquid microdilution method; format: functional; settings: ATCC 29213, 18 h
In short: (§1)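 S. aureus ATCC 29213 overnight culture (37 °C) diluted 1:1000 in 50% bovine serum/broth and run by liquid microdilution. Growth was taken from OD600 change over 18 h at 37 °C to give MIC50, in triplicate against a vehicle control. The enhancement ratio is MIC50 without serum divided by MIC50 with serum.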

Staphylococcus aureus [2] = test: Antibacterial activity against Erm+ methicillin-resistant Staphylococcus aureus ATCC 33591 assessed as inhibition of bacterial growth after 18 hrs by liquid microdilution method; format: functional
In short: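 MRSA grown overnight at 37 °C in Nutrient broth, diluted 1:1000 in the same medium, then plated with the compounds. Growth was judged by comparing OD600 before and after 18 h at 37 °C. MIC50 was taken by liquid microdilution. Vancomycin was the positive control. Each compound was run in triplicate and standardized against an internal vehicle control.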

Staphylococcus aureus [3] = test: Antibacterial activity against Staphylococcus aureus ATCC 29213 assessed as inhibition of bacterial growth after 18 hrs by liquid microdilution method; format: functional; settings: ATCC 29213, 18 h
In short: (§2)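 Liquid microdilution. Overnight 37 °C cultures, E. coli ATCC 27856 in LB and S. aureus ATCC 29213 in TSB, diluted 1:1000 in the same medium and exposed to compound. Growth was taken from OD600 before and after 18 h at 37 °C. MIC50 is the read-out. Triplicate, normalized to an internal vehicle control.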

Staphylococcus aureus [4] = test: Ratio of MIC50 for Staphylococcus aureus ATCC 29213 in absence of 50% bovine serum to MIC50 for Staphylococcus aureus ATCC29213 in presence of 50% bovine serum; format: functional; in short: as §1
Escherichia coli = test: Antibacterial activity against Escherichia coli ATCC 27856 assessed as inhibition of bacterial growth after 18 hrs by liquid microdilution method; format: functional; in short: as §2
[5] = Inhibition of ribosome nascent peptide exit tunnel in Escherichia coli S30 extract assessed as inhibition of prokaryotic translation in presence of amino acids incubated for 20 mins by luciferase reporter gene assay
In short: (§3)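 E. coli S30 cell-free extract with all amino acids, preincubated with compound for 20 min at room temperature. Luciferase control template added, translation run 60 min at 37 °C, then stopped by 5 min on ice. Luminescence was read after luciferin addition. IC50 from nonlinear fit, triplicate, normalized to vehicle control.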

[6] = Binding affinity to ribosome nascent peptide exit tunnel in rabbit reticulocyte extract assessed as inhibition of eukaryotic translation in presence of amino acids incubated for 20 mins by luciferase reporter gene assay; parameters: species or system Oryctolagus cuniculus
In short: as §3, with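 “Nuclease-treated rabbit reticulocyte lysate” for “E. coli S30 cell-free extract”, “90” for “60”, “30” for “37”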

SMILES	MIC50 (Staphylococcus aureus [1]) [µg/mL]	MIC50 (Staphylococcus aureus [2]; ATCC 33591, 18 h) [µg/mL]	MIC50 (Staphylococcus aureus [3]) [µg/mL]	Ratio (Staphylococcus aureus [4])	MIC50 (Escherichia coli; ATCC 27856, 18 h) [µg/mL]	MIC50 (Staphylococcus aureus [2])	IC50 [5] [µM]	IC50 [6] [µM]	MIC50 (Escherichia coli)
CN[C@H](CC(C)C)C(=O)N[C@H]1C(=O)N[C@@H](CC(N)=O)C(=O)N[C@H]2C(=O)N[C@H]3C(=O)N[C@H](C(=O)N[C@H](C(=O)O)c4cc(O)cc(O)c4-c4cc3ccc4O)[C@H](O)c3ccc(c(Cl)c3)Oc3cc2cc(c3O[C@@H]2O[C@H](CO)[C@@H](O)[C@H](O)[C@H]2O[C@H]2C[C@](C)(N)[C@H](O)[C@H](C)O2)Oc2ccc(cc2Cl)[C@H]1O [VANCOMYCIN]	1.56	4 (≈ 2.76 µM)	1.56 (≈ 1.08 µM)	1					
CC[C@H]1OC(=O)[C@H](C)[C@@H](O[C@H]2C[C@@](C)(OC)[C@@H](O)[C@H](C)O2)[C@H](C)[C@@H](O[C@@H]2O[C@H](C)C[C@H](N(C)C)[C@H]2O)[C@](C)(O)C[C@@H](C)CN(CCCCc2cn(CCN3CCc4ccccc43)nn2)[C@H](C)[C@@H](O)[C@]1(C)O	0.16		1.56 (≈ 1.55 µM)	10	4 (≈ 3.99 µM)	inactive	0.147	> 250	
CC[C@H]1OC(=O)[C@H](C)[C@@H](O[C@H]2C[C@@](C)(OC)[C@@H](O)[C@H](C)O2)[C@H](C)[C@@H](O[C@@H]2O[C@H](C)C[C@H](N(C)C)[C@H]2O)[C@](C)(O)C[C@@H](C)CN(Cc2ccc(-c3cn(CCn4ccc5cc(OC)ccc54)nn3)cc2)[C@H](C)[C@@H](O)[C@]1(C)O	0.78		1.56 (≈ 1.46 µM)	2		inactive	0.504	> 250	inactive
CC[C@H]1OC(=O)[C@H](C)[C@@H](O[C@H]2C[C@@](C)(OC)[C@@H](O)[C@H](C)O2)[C@H](C)[C@@H](O[C@@H]2O[C@H](C)C[C@H](N(C)C)[C@H]2O)[C@](C)(O)C[C@@H](C)CN(Cc2ccc(-c3cn(CCn4ccc5cc(Cl)ccc54)nn3)cc2)[C@H](C)[C@@H](O)[C@]1(C)O	1.56		3.13 (≈ 2.93 µM)	2		inactive	1.25	> 250	inactive
CC[C@H]1OC(=O)[C@H](C)[C@@H](O[C@H]2C[C@@](C)(OC)[C@@H](O)[C@H](C)O2)[C@H](C)[C@@H](O[C@@H]2O[C@H](C)C[C@H](N(C)C)[C@H]2O)[C@](C)(O)C[C@@H](C)CN(CCCCc2cn(CC)nn2)[C@H](C)[C@@H](O)[C@]1(C)O	0.31		3.13 (≈ 3.53 µM)	10	32 (≈ 36.1 µM)	inactive	1.22	> 250	
CC[C@H]1OC(=O)[C@H](C)[C@@H](O[C@H]2C[C@@](C)(OC)[C@@H](O)[C@H](C)O2)[C@H](C)[C@@H](O[C@@H]2O[C@H](C)C[C@H](N(C)C)[C@H]2O)[C@](C)(O)C[C@@H](C)CN(CCCCc2cn(CCc3c[nH]c4ccc(Cl)cc34)nn2)[C@H](C)[C@@H](O)[C@]1(C)O	0.16		0.78 (≈ 0.753 µM)	5	32 (≈ 30.9 µM)	inactive	0.88	> 250	
CC[C@H]1OC(=O)[C@H](C)[C@@H](O[C@H]2C[C@@](C)(OC)[C@@H](O)[C@H](C)O2)[C@H](C)[C@@H](O[C@@H]2O[C@H](C)C[C@H](N(C)C)[C@H]2O)[C@](C)(O)C[C@@H](C)CN(CCCCc2cn(CCn3ccc4cc(F)ccc43)nn2)[C@H](C)[C@@H](O)[C@]1(C)O	0.31		1.56 (≈ 1.53 µM)	5	16 (≈ 15.7 µM)	inactive	0.646	> 250	
O=C(N[C@H](CO)[C@H](O)c1ccc([N+](=O)[O-])cc1)C(Cl)Cl [CHLORAMPHENICOL]					4 (≈ 12.4 µM)				
CC[C@H]1OC(=O)[C@H](C)[C@@H](O[C@H]2C[C@@](C)(OC)[C@@H](O)[C@H](C)O2)[C@H](C)[C@@H](O[C@@H]2O[C@H](C)C[C@H](N(C)C)[C@H]2O)[C@](C)(O)C[C@@H](C)CN(C)[C@H](C)[C@@H](O)[C@]1(C)O [AZITHROMYCIN]	0.13		0.78 (≈ 1.04 µM)	6	4 (≈ 5.34 µM)	inactive	0.292	> 250	
CC[C@H]1OC(=O)[C@H](C)[C@@H](O[C@H]2C[C@@](C)(OC)[C@@H](O)[C@H](C)O2)[C@H](C)[C@@H](O[C@@H]2O[C@H](C)C[C@H](N(C)C)[C@H]2O)[C@](C)(O)C[C@@H](C)CN(Cc2ccc(-c3cn(CCn4ccc5ccccc54)nn3)cc2)[C@H](C)[C@@H](O)[C@]1(C)O	0.63		1.56 (≈ 1.51 µM)	2.5	64 (≈ 61.8 µM)	inactive	0.197	> 250	
CC[C@H]1OC(=O)[C@H](C)[C@@H](O[C@H]2C[C@@](C)(OC)[C@@H](O)[C@H](C)O2)[C@H](C)[C@@H](O[C@@H]2O[C@H](C)C[C@H](N(C)C)[C@H]2O)[C@](C)(O)C[C@@H](C)CN(Cc2ccc(-c3cn(CCn4ccc5cc(F)ccc54)nn3)cc2)[C@H](C)[C@@H](O)[C@]1(C)O	0.78		1.56 (≈ 1.48 µM)	2	64 (≈ 60.8 µM)	inactive	0.463	> 250	
CC[C@H]1OC(=O)[C@H](C)[C@@H](O[C@H]2C[C@@](C)(OC)[C@@H](O)[C@H](C)O2)[C@H](C)[C@@H](O[C@@H]2O[C@H](C)C[C@H](N(C)C)[C@H]2O)[C@](C)(O)C[C@@H](C)CN(Cc2ccc(-c3cn(CCn4ccc5cc([N+](=O)[O-])ccc54)nn3)cc2)[C@H](C)[C@@H](O)[C@]1(C)O	0.39		1.56 (≈ 1.44 µM)	4	128 (≈ 118 µM)	inactive	0.442	> 250	
CC[C@H]1OC(=O)[C@H](C)[C@@H](O[C@H]2C[C@@](C)(OC)[C@@H](O)[C@H](C)O2)[C@H](C)[C@@H](O[C@@H]2O[C@H](C)C[C@H](N(C)C)[C@H]2O)[C@](C)(O)C[C@@H](C)CN(Cc2ccc(-c3cn(CCc4c[nH]c5ccc(Cl)cc45)nn3)cc2)[C@H](C)[C@@H](O)[C@]1(C)O	1.56		1.56 (≈ 1.46 µM)	1		inactive	0.586	> 250	inactive
CC[C@H]1OC(=O)[C@H](C)[C@@H](O[C@H]2C[C@@](C)(OC)[C@@H](O)[C@H](C)O2)[C@H](C)[C@@H](O[C@@H]2O[C@H](C)C[C@H](N(C)C)[C@H]2O)[C@](C)(O)C[C@@H](C)CN(CCCCc2cn(CCc3c[nH]c4ccc(F)cc34)nn2)[C@H](C)[C@@H](O)[C@]1(C)O	0.16		0.78 (≈ 0.765 µM)	5	32 (≈ 31.4 µM)	inactive	2.6	> 250	
CC[C@H]1OC(=O)[C@H](C)[C@@H](O[C@H]2C[C@@](C)(OC)[C@@H](O)[C@H](C)O2)[C@H](C)[C@@H](O[C@@H]2O[C@H](C)C[C@H](N(C)C)[C@H]2O)[C@](C)(O)C[C@@H](C)CN(Cc2ccc(-c3cn(CCc4c[nH]c5ccccc45)nn3)cc2)[C@H](C)[C@@H](O)[C@]1(C)O	1.56		3.13 (≈ 3.02 µM)	2		inactive	0.12	> 250	inactive
CC[C@H]1OC(=O)[C@H](C)[C@@H](O[C@H]2C[C@@](C)(OC)[C@@H](O)[C@H](C)O2)[C@H](C)[C@@H](O[C@@H]2O[C@H](C)C[C@H](N(C)C)[C@H]2O)[C@](C)(O)C[C@@H](C)CN(Cc2ccc(-c3cn(CCc4c[nH]c5ccc(F)cc45)nn3)cc2)[C@H](C)[C@@H](O)[C@]1(C)O	1.56		3.13 (≈ 2.97 µM)	2		inactive	2.03	> 250	inactive
CC[C@H]1OC(=O)[C@H](C)[C@@H](O[C@H]2C[C@@](C)(OC)[C@@H](O)[C@H](C)O2)[C@H](C)[C@@H](O[C@@H]2O[C@H](C)C[C@H](N(C)C)[C@H]2O)[C@](C)(O)C[C@@H](C)CN(CCCCc2cn(CCn3ccc4cc(Cl)ccc43)nn2)[C@H](C)[C@@H](O)[C@]1(C)O	0.16		0.78 (≈ 0.753 µM)	5	64 (≈ 61.8 µM)	inactive	0.49	> 250	
